The text below walks through data of ChEMBL document CHEMBL1123804, “Beta-substituted cysteines as sequestering agents for ethanol-derived acetaldehyde in vivo” (1987).

Type in all cases: functional
The species entered for experiment [1] is Rattus norvegicus. Nature of the experiment: Compound tested for the percentage of CO2 expired in rat was determined in 16-24h. In a few lines: (§1)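 14C label on the acetaldehyde moiety, diluted with unlabeled carrier in water and given at 8.0 mmol/kg (1.0 mL/100 g; radioactivity of the solution counted in duplicate). Two male Sprague-Dawley-descent rats (207 g, 247 g) were fasted overnight and housed in all-glass metabolism cages. Expired CO2 went into two successive cold methoxyethanol/ethanolamine (2:1) traps, sampled at 2, 4, 8, 16 and 24 h. Duplicates were counted by liquid scintillation, and values are the mean ± SD of two animals.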

In experiment [2] the test system is Rattus norvegicus. Briefly: Compound tested for the percentage of administered dose excreted in rat urine was determined in 2-4h. In a few lines:
(§2)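 Labeled material (14C on the acetaldehyde part, with unlabeled carrier, in water) was dosed at 8.0 mmol/kg, 1.0 mL/100 g, to two overnight-fasted male Sprague-Dawley-descent rats (207 g, 247 g) kept in all-glass metabolism cages. Urine was collected separately at 2, 4, 8, 16 and 24 h. Duplicate samples were counted by liquid scintillation, and results are averaged ± SD across the two animals.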

Experiment [3] is filed under the species Rattus norvegicus. Briefly: Compound tested for the percentage of CO2 expired in rat was determined in 8-16h. The essentials:
as §1

For experiment [4], the species on record is Rattus norvegicus. Briefly: Compound tested for the percentage of CO2 expired in rat was determined in 0-24 hr. The essentials:
as §1

For experiment [5], the species on record is Rattus norvegicus. Briefly: Compound tested for the percentage of CO2 expired in rat was determined in 0-2 hr. In a few lines:
as §1

For experiment [6], the system named is Rattus norvegicus. Nature of the experiment: Compound tested for the percentage of administered dose excreted in rat urine was determined in 16-24h. In a few lines: as §2
Experiment [7] relates to Rattus norvegicus. Nature of the experiment: Compound tested for the percentage of administered dose excreted in rat urine was determined in 0-24 hr. The essentials: as §2
The species entered for experiment [8] is Rattus norvegicus. Nature of the experiment: Compound tested for the percentage of CO2 expired in rat was determined in 4-8h. In a few lines: as §1
For experiment [9], the system named is Rattus norvegicus. Briefly: Compound tested for the percentage of administration dose excreted in rat feces was determined in 0-24 hr. The essentials:
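A radiolabeled dose (14C in the acetaldehyde moiety, with carrier, in water) of 8.0 mmol/kg at 1.0 mL/100 g went to two overnight-fasted male Sprague-Dawley-descent rats (207 g, 247 g) in all-glass metabolism cages. Feces collected over 24 h were lyophilized and pulverized, and 250-mg samples were combusted to 14CO2 for scintillation counting. Values are the mean ± SD of two animals.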

The species named for experiment [10] is Rattus norvegicus. Nature of the experiment: Compound tested for the percentage of CO2 expired in rat was determined in 2-4h. The essentials: as §1
The subject of experiment [11] is Rattus norvegicus. Nature of the experiment: Compound tested for the percentage of administered dose excreted in rat urine was determined in 4-8h. The essentials: as §2
For experiment [12], the system named is Rattus norvegicus. Briefly: Compound tested for the percentage of administered dose excreted in rat urine was determined in 8-16h. In a few lines: as §2
Experiment [13] concerns Rattus norvegicus. Nature of the experiment: Compound tested for the percentage of administered dose excreted in rat urine was determined in 0-2 hr. The essentials:
as §2

In the case of `CC1N[C@@H](C(=O)O)C(C)(C)S1` (stereo partly drawn), the Excreted in the experiment filed under Rattus norvegicus [1] is reported as 0.28%; in the experiment with Rattus norvegicus [2] it was 25.9%; in the experiment listed under Rattus norvegicus [3], 0.48%; in the experiment listed under Rattus norvegicus [4] it was 5.83%; in the experiment filed under Rattus norvegicus [5] it was 2.01%; in the experiment on Rattus norvegicus [6] it was 1.18%. In addition, the Excreted in the experiment with Rattus norvegicus [7] worked out at 79.2%; in the experiment filed under Rattus norvegicus [8], 1.36%; in the experiment with Rattus norvegicus [9], 1.38%; in the experiment listed under Rattus norvegicus [10] it was 1.7%; with Rattus norvegicus [11] it was 12.7%; in the experiment with Rattus norvegicus [12], 3.12%. For the same molecule, in the experiment with Rattus norvegicus [13], the Excreted came out at 36.3%.
